# Reference: ChEMBL document CHEMBL5252540, “3-Aroyl-1,4-diarylpyrroles Inhibit Chronic Myeloid Leukemia Cell Growth through an Interaction with Tubulin” (ACS Med Chem Lett, 2017)
# Structures can show the parent of a compound that is named as a salt. The source made the active and inactive calls. The rule behind the calls is not given here.
# Assays:
# [1] = tested on: MCF7; assay: Cytotoxicity against human MCF7 cells assessed as cell growth inhibition incubated for 3 days by trypan blue exclusion assay; type: functional, cell-based; conditions: MCF7, 72 h
# In short: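 MCF-7 human breast carcinoma cells; growth inhibition; triplicate experiments.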
# [2] = target: Tubulin; assay: Inhibition of tubulin (unknown origin) polymerization preincubated for 15 mins followed by GTP addition by turbidity based spectrophotometer analysis; type: protein-complex assay, Homo sapiens
# [3] = target: Tubulin (Homo sapiens) (UniProt P68371+Q9H4B7+P0DPH7+P68366+Q13509+Q71U36+P04350+Q3ZCM7+P07437+P68363+Q9BQE3+Q6PEY2+Q13885+Q9BVA1+Q9BUF5); assay: Inhibition of [3H]colchicine binding to tubulin (unknown origin) at 5 uM incubated for 10 mins relative to control; type: protein-complex assay
# [4] = tested on: LAMA-84; assay: Effect on total cofilin protein level in human LAMA-84 cells at 100 nM incubated for 24 hrs by Western blot analysis; type: functional, cell-based
# [5] = tested on: LAMA-84; assay: Effect on total beta-catenin protein level in human LAMA-84 cells at 100 nM incubated for 24 hrs by Western blot analysis; type: functional, cell-based
# [6] = target: Bcr/Abl fusion protein (Homo sapiens) (UniProt P00519+P11274); assay: Inhibition of BCR-ABL phospho-activation in human LAMA-84 cells at 100 nM incubated for 24 hrs by Western blot analysis; type: cell-based
# Sequence of Bcr/Abl fusion protein (Homo sapiens) (P00519 whole entry, looked up, the tested form may be a part): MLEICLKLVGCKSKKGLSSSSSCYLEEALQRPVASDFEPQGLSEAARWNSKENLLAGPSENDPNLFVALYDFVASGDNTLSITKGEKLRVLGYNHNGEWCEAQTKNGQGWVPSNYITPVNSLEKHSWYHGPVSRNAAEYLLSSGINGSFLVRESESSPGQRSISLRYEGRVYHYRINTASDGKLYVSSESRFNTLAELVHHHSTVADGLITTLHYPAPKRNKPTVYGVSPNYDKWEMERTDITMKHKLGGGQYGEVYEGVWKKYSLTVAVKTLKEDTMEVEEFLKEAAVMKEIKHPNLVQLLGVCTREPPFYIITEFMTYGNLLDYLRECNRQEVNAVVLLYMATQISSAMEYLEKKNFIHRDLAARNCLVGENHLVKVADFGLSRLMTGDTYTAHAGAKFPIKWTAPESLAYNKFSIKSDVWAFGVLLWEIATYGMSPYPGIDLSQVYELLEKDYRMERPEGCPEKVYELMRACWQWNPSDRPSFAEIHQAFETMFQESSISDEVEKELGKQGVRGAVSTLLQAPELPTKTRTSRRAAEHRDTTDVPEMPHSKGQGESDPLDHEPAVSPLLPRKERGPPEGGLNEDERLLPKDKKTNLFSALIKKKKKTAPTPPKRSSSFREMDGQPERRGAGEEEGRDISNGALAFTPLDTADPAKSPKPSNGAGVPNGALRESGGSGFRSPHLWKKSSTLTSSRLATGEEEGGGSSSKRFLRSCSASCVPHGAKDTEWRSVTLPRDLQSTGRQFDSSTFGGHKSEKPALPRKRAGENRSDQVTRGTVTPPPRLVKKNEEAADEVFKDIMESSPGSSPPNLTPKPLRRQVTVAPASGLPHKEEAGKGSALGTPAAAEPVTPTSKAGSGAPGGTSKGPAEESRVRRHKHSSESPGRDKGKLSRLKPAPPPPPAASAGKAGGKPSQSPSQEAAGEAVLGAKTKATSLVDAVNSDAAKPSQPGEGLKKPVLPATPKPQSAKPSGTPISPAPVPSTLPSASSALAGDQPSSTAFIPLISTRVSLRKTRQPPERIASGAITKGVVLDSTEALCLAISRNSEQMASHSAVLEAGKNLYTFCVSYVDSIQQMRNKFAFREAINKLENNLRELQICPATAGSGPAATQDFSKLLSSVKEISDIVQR
# Sequence of Bcr/Abl fusion protein (Homo sapiens) (P11274 whole entry, looked up, the tested form may be a part): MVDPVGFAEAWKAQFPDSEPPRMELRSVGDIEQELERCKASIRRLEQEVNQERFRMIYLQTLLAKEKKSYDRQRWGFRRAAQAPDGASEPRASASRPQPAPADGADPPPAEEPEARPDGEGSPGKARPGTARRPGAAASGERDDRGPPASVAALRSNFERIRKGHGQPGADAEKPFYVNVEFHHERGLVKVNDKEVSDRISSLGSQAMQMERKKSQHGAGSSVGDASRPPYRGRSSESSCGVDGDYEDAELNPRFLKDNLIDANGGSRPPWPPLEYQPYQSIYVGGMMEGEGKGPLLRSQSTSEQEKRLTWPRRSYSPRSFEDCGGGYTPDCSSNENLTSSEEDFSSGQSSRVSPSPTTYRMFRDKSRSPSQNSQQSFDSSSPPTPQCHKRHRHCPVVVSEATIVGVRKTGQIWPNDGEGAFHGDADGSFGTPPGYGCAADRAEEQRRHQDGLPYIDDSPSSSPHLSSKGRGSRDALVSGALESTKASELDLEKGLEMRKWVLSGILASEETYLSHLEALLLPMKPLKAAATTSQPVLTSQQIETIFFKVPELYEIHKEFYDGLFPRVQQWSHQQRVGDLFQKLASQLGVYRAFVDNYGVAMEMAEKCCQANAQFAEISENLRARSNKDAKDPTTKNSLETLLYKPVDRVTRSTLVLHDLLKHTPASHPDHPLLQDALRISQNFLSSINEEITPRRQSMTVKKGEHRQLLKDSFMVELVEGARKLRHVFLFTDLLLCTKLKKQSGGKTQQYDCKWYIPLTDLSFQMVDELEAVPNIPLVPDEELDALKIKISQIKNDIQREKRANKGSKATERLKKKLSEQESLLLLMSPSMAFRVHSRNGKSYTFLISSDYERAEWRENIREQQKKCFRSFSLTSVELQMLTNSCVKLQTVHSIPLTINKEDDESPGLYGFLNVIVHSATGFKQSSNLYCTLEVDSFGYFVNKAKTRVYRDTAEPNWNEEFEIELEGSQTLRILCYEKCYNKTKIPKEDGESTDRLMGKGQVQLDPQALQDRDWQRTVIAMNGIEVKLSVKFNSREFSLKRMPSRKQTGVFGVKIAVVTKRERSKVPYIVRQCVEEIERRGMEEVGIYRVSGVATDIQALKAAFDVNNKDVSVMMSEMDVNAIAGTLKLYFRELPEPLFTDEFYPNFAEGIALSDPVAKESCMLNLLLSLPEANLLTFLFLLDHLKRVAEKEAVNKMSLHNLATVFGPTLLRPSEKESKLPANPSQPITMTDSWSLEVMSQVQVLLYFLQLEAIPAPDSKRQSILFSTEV
# In short: (§1)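 LAMA84 cells cultured 24 h at 100 nM, alongside IM 100 nM and DMSO controls; lysates analysed by Western immunoblotting for BCR/ABL auto-activation and total E-cadherin.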
# [7] = tested on: KU812 cell line; assay: Induction of apoptosis in human KU812 cells assessed as increase in PARP cleavage measured after 24 hrs by Western blot analysis; type: functional, cell-based
# In short: (§2)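 KU812 cells treated for 6 h and 24 h; immunoblotting for p21Cip/WAF1 and PARP cleavage.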
# [8] = tested on: KU812 cell line; assay: Induction of cell cycle arrest in human KU812 cells assessed as accumulation of cells at sub-G1 phase incubated for 2 to 8 hrs by RNase/PI staining based flow cytometry analysis relative to control; type: functional; conditions: time 2-8 hrs
# In short: (§3)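 KU812 cells treated with 100 nM versus DMSO vehicle for 2-8 h or 24 h; cell cycle distribution (G2/M, sub-G1) by flow cytometry.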
# [9] = tested on: LAMA-84; assay: Antiproliferative activity against human LAMA-84 cells expressing BCR/ABL assessed as cell growth inhibition at 12 nM incubated for 48 hrs by MTT assay relative to control; type: functional
# In short: (§4)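 KU812 or LAMA84 CML blast-crisis cells (BCR/ABL-expressing) exposed to increasing doses for 48 h; proliferation read by MTT assay; triplicate experiments.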
# [10] = tested on: KYSE-150 cell line; assay: Cytotoxicity against human KYSE-150 cells assessed as cell growth inhibition incubated for 48 to 96 hrs by celltiter-flor reagent based fluorescence assay; type: functional
# [11] = tested on: HCT-116; assay: Cytotoxicity against human HCT-116 cells assessed as cell growth inhibition incubated for 48 hrs by MTT assay; type: functional, cell-based; conditions: HCT-116, 48 h
# [12] = tested on: HepG2; assay: Cytotoxicity against human HepG2 cells assessed as cell growth inhibition incubated for 48 hrs by MTT assay; type: functional, cell-based; conditions: HepG2, 48 h
# [13] = tested on: KU812 cell line; assay: Antiproliferative activity against human KU812 cells expressing BCR/ABL assessed as cell growth inhibition at 12 nM incubated for 48 hrs by MTT assay relative to control; type: functional; in short: as §4
# [14] = Cytotoxicity against human PBMC cells assessed as reduction in cell viability up to 1 uM incubated for 48 hrs by MTT assay; type: toxicity, cell-based
# In short: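 Peripheral blood mononuclear cells isolated from healthy donors, exposed to compound up to 1 μM for 48 h; viability read by MTT assay; triplicate experiments.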
# [15] = tested on: KBM5; assay: Cytotoxicity against imatinib mesylate sensitive human KBM5 cells expressing wild type BCR/ABL assessed as cell growth inhibition; type: functional, cell-based
# In short: (§5)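 Hematopoietic KBM5 cells ectopically expressing IM-sensitive wild-type or IM-resistant T315I BCR/ABL, dosed over a concentration range; growth measured by MTT assay; average IC50 from triplicate experiments.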
# [16] = tested on: KBM5; assay: Cytotoxicity against imatinib mesylate resistant human KBM5 cells expressing BCR/ABL T315I mutant assessed as cell growth inhibition; type: functional, cell-based; in short: as §5
# [17] = tested on: KBM5; assay: Induction of apoptosis in imatinib mesylate resistant human KBM5 cells expressing BCR/ABL-T315I mutant assessed as annexin V positive cells incubated for 48 hrs by annexin V-FITC/propidium iodide staining based flow cytometry analysis (reference value: 2.2+/-1.8%); type: functional
# [18] = tested on: KBM5; assay: Induction of apoptosis in imatinib mesylate sensitive human KBM5 cells expressing wild type BCR/ABL assessed as annexin V positive cells incubated for 48 hrs by annexin V-FITC/propidium iodide staining based flow cytometry analysis (reference value: 2.2+/-1.8%); type: functional
# [19] = tested on: KU812 cell line; assay: Induction of cell cycle arrest in human KU812 cells assessed as accumulation of cells at G2/M phase incubated for 2 to 8 hrs by RNase/PI staining based flow cytometry analysis (reference value: 35.7+/-[…]); type: functional; conditions: time 2-8 hrs
# [20] = tested on: KU812 cell line; assay: Induction of cell cycle arrest in human KU812 cells assessed as accumulation of cells at G2/M phase incubated for 24 hrs by RNase/PI staining based flow cytometry analysis relative to control; type: functional; in short: as §3
# [21] = tested on: KU812 cell line; assay: Induction of apoptosis in human KU812 cells assessed as accumulation of cells at sub-G1 phase incubated for 24 hrs by RNase/PI staining based flow cytometry analysis (reference value: 0.4+/-0.8%); type: functional
# [22] = tested on: KU812 cell line; assay: Induction of apoptosis in human KU812 cells assessed as upregulation of p21 Cip/WAF1 protein expression incubated for 6 hrs by Western blot analysis; type: functional, cell-based; in short: as §2
# [23] = tested on: KU812 cell line; assay: Induction of apoptosis in human KU812 cells assessed as upregulation of p21 Cip/WAF1 protein expression measured after 24 hrs by Western blot analysis; type: functional, cell-based; in short: as §2
# [24] = tested on: LAMA-84; assay: Downregulation of E-cadherin protein level in human LAMA-84 cells at 100 nM incubated for 24 hrs by Western blot analysis; type: functional, cell-based; in short: as §1
# [25] = tested on: KU812 cell line; assay: Antiproliferative activity against human KU812 cells expressing BCR/ABL assessed as cell growth inhibition; type: functional, cell-based; in short: as §4
# [26] = tested on: LAMA-84; assay: Antiproliferative activity against human LAMA-84 cells expressing BCR/ABL assessed as cell growth inhibition; type: functional, cell-based; in short: as §4
# [27] = tested on: KU812 cell line; assay: Induction of morphological changes in human KU812 cells assessed as elongated shape at 100 nM incubated for 16 hrs by immunostaining based phase contrast microscopic analysis; type: functional, cell-based
# In short: (§6)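 KU812 cells treated with 100 nM versus DMSO vehicle; shape examined by phase contrast microscopy with tubulin immunostaining, scoring elongation, multiple centrosomes and failed cytokinesis.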
# [28] = tested on: KU812 cell line; assay: Induction of morphological changes in human KU812 cells expressing BCR/ABL assessed as multiple centrosome cells with failed cytokinesis at 100 nM incubated for 16 hrs by immunostaining based phase contrast microscopic analysis; type: functional, cell-based; in short: as §6
# [29] = tested on: LAMA-84; assay: Downregulation of unphosphorylated beta-catenin protein expression in human LAMA-84 cells at 100 nM incubated for 24 hrs by Western blot analysis; type: functional, cell-based
# [30] = tested on: LAMA-84; assay: Downregulation of phospho cofilin protein expression in human LAMA-84 cells at 100 nM incubated for 24 hrs by Western blot analysis; type: functional, cell-based
# [31] = tested on: KU812 cell line; assay: Induction of apoptosis in human KU812 cells assessed as appearance of blue-to-cyan fluorescence in nucleus by Hoechst-3258 staining based analysis; type: functional, cell-based
# In short: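 KU812 cells treated with compound versus DMSO control; nuclear morphology by Hoechst-3258 staining, blue-to-cyan fluorescence scored as apoptotic.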
# [32] = tested on: LAMA-84; assay: Potentiation of imatinib mesylate induced antiproliferative activity against human LAMA-84 cells assessed as imatinib mesylate IC50 incubated for 48 hrs by MTT assay; type: functional, cell-based; conditions: LAMA-84, 48 h
# [33] = tested on: KBM5; assay: Potentiation of imatinib mesylate induced apoptosis in human KBM5 cells expressing wild type BCR/ABL assessed as increase in pro-apoptogenic effect at 100 nM incubated for 24 hrs by annexin V-FITC/propidium iodide staining based flow cytometry analysis; type: functional, cell-based
# In short: (§7)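 Annexin V-FITC staining to detect early cell death after 24 h; IM given with or without 100 nM test agent; read by flow cytometry; triplicate experiments.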
# [34] = tested on: KBM5; assay: Potentiation of imatinib mesylate induced apoptosis in human KBM5 cells expressing BCR/ABL T315I mutant assessed as increase in pro-apoptogenic effect at 100 nM incubated for 24 hrs by annexin V-FITC/propidium iodide staining based flow cytometry analysis; type: functional, cell-based; in short: as §7
# [35] = tested on: KU812 cell line; assay: Induction of apoptosis in human KU812 cells assessed as upregulation of caspase-3 activation by flow cytometry; conditions: time 0-24 hrs, TDE = time-dependent effect
# [36] = tested on: LAMA-84; assay: Antiproliferative activity against human LAMA-84 cells assessed as cell growth inhibition incubated for 48 hrs by MTT assay; conditions: LAMA-84, 48 h
# [37] = tested on: LAMA-84; assay: Antiproliferative activity against human LAMA-84 cells overexpressing BCR/ABL assessed as cell growth inhibition
# [38] = tested on: OVCAR-8; assay: Cytotoxicity against human OVCAR-8 cells assessed as cell growth inhibition incubated for 3 days by trypan blue exclusion assay; type: functional, cell-based; conditions: OVCAR-8, 72 h
# [39] = tested on: NCI/ADR-RES; assay: Cytotoxicity against human NCI/ADR-RES cells overexpressing p-glycoprotein assessed as cell growth inhibition incubated for 3 days by trypan blue exclusion assay; type: functional, cell-based; conditions: 72 h
smiles,measurement,setting,value
COc1cc(C(=O)c2cn(-c3cccc(C)c3)cc2-c2ccccc2)cc(OC)c1OC,IC50,[1],120 nM
same,IC50,[2],1700 nM
same,inhibition,[3],82%
COc1cc(C(=O)c2cn(-c3ccccc3)cc2-c2ccc(N)cc2)cc(OC)c1OC,Activity,[4],inactive
same,Activity,[5],inactive
same,inhibition,[6],inactive
same,Activity,[7],Active
same,Activity,[8],<10%
same,inhibition at 0.012 µM,[9],50%
same,inhibition,[3],81%
same,IC50,[10],20 nM
same,IC50,[11],20 nM
same,IC50,[12],46 nM
same,inhibition at 0.012 µM,[13],50%
same,Activity,[14],Non-Toxic
same,IC50,[15],15 nM
same,IC50,[16],18 nM
same,Activity,[17],58.2%
same,Activity,[18],62.6%
same,Activity,[19],60.3%
same,Activity,[20],11.4%
same,Activity,[21],75.6%
same,Activity,[22],Active
same,Activity,[23],inactive
same,Activity,[24],Active
same,IC50,[25],12 nM
same,IC50,[26],14 nM
same,Activity,[27],Active
same,Activity,[28],Active
same,Activity,[29],Active
same,Activity,[30],Active
same,Activity,[31],Active
same,IC50,[32],< 10 nM
same,Activity,[33],Active
same,Activity,[34],Active
same,Activity,[35],Tde
COc1cc(C(=O)c2cn(-c3ccccc3F)cc2-c2ccccc2)cc(OC)c1OC,IC50,[1],85 nM
same,IC50,[2],2000 nM
same,inhibition,[3],29%
COc1cc(C(=O)c2cn(-c3ccccc3)cc2-c2ccccc2F)cc(OC)c1OC,IC50,[1],30 nM
same,IC50,[2],580 nM
same,inhibition,[3],72%
COc1cc(C(=O)c2cn(-c3ccccc3)cc2-c2ccccc2)cc(OC)c1OC,IC50,[1],35 nM
same,IC50,[2],1100 nM
same,inhibition,[3],66%
Cc1ccc(NC(=O)c2ccc(CN3CCN(C)CC3)cc2)cc1Nc1nccc(-c2cccnc2)n1 [IMATINIB MESYLATE],IC50,[36],100 nM
same,IC50,[37],100 nM
COc1cc(C(=O)c2cn(-c3cccc(F)c3)cc2-c2ccccc2)cc(OC)c1OC,IC50,[1],350 nM
same,IC50,[2],2900 nM
same,inhibition,[3],42%
COc1cc(C(=O)c2ccn(-c3cccc(N)c3)c2)cc(OC)c1OC,IC50,[25],28 nM
same,IC50,[26],28 nM
COc1cc(C(=O)c2cn(-c3ccccc3)cc2-c2cccc(C)c2)cc(OC)c1OC,IC50,[1],450 nM
same,IC50,[2],1600 nM
same,inhibition,[3],5.7%
COc1cc(C(=O)c2cn(-c3ccccc3)cc2-c2cccc(N)c2)cc(OC)c1OC,IC50,[1],28 nM
same,IC50,[2],390 nM
same,inhibition,[3],57%
same,IC50,[38],190 nM
same,IC50,[39],110 nM
COc1cc(C(=O)c2cn(-c3ccccc3)cc2-c2ccc(F)cc2)cc(OC)c1OC,IC50,[1],78 nM
same,IC50,[2],760 nM
same,inhibition,[3],47%
COc1cc(C(=O)c2cn(-c3ccccc3)cc2-c2cccc(F)c2)cc(OC)c1OC,IC50,[1],57 nM
same,IC50,[2],630 nM
same,inhibition,[3],53%
COc1cc(C(=O)c2cn(-c3ccccc3)cc2-c2ccc(C)cc2)cc(OC)c1OC,IC50,[1],280 nM
same,IC50,[2],2200 nM
same,inhibition,[3],24%
COc1cc(C(=O)c2cn(-c3ccc(F)cc3)cc2-c2ccccc2)cc(OC)c1OC,IC50,[1],15 nM
same,IC50,[2],1300 nM
same,inhibition,[3],62%
same,IC50,[38],180 nM
same,IC50,[39],110 nM
COc1cc(C(=O)c2cn(-c3ccc(C)cc3)cc2-c2ccccc2)cc(OC)c1OC,IC50,[1],30 nM
same,IC50,[2],880 nM
same,inhibition,[3],79%
COc1cc(C(=O)c2cn(-c3cccc(N)c3)cc2-c2ccccc2)cc(OC)c1OC,IC50,[1],74 nM
same,IC50,[2],1100 nM
same,inhibition,[3],82%
